# According to ChEMBL document CHEMBL4680231, “A glutathione-responsive photosensitizer with fluorescence resonance energy transfer characteristics for imaging-guided targeting photodynamic therapy” (Eur J Med Chem, 2020):
# Active and inactive are the calls of the source. The calls are words filed in the database; no cut-off is given here.
# Assays:
# H22 [1] = experiment: Induction of ROS generation in mouse H22 cells at 10 uM incubated for 12 hrs irradiated with 20 mW cm^-2 light in presence of vitamin C by DCFH-DA staining based confocal laser scanning microscopic method; format: functional, cell-based
# How it was run: (§1)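 Cells were seeded in confocal dishes overnight. Pretreatment was GSH 5 mM in DMEM for 2 h, or vitamin C 100 μM for 1 h, before compound at 10 μM for 12 h. DCFH-DA was added for 1 h, then 5 PBS washes and transfer to serum-free, phenol red-free DMEM. Cells were irradiated at 670 nm, 20 mW·cm⁻², for 3 min. Confocal imaging used λex 488 nm for DCF and 633 nm for the photosensitizer.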
# [2] = Prodrug activation in human A549 cells assessed as increase in fluorescence at 10 uM after 8 hrs by confocal laser scanning microscopic method; format: cell-based; settings: a549, 8 h
# How it was run: (§2)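 Cells (10^5 per confocal dish) were seeded in DMEM overnight at 37 °C, 5% CO2. They were pretreated with 5 mM GSH in DMEM, or medium alone, for 2 h, then washed. Compound at 10 μM was added for 8 h. Intracellular fluorescence was read by confocal microscopy (excitation 633 nm) or by flow cytometry under the same conditions.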
# [3] = Drug localization in nucleus of human A549 cells assessed as GSH mediated cleavage at 10 uM after 12 hrs by DAPI dye based confocal laser scanning microscopic method; format: ADME, subcellular; settings: a549, 12 h
# How it was run: (§3)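 Cells were seeded in confocal dishes overnight, then given compound at 10 μM for 12 h. Staining was DAPI for 20 min, or Lyso-Tracker Red or Mito-Tracker Green for 60 min, followed by 5 PBS washes. Images were taken by confocal microscopy with excitation/detection of 405/425-475 nm (DAPI), 543/550-620 nm (Lyso) and 488/510-570 nm (Mito). Colocalization was judged from line intensity profiles.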
# [4] = Prodrug activation in human HeLa cells assessed as increase in fluorescence at 10 uM after 8 hrs by confocal laser scanning microscopic method; format: cell-based; how it was run: as §2
# [5] = Drug localization in lysosome of human A549 cells assessed as GSH mediated cleavage at 10 uM after 12 hrs by Lyso-Tracker Red dye based confocal laser scanning microscopic method; format: ADME, subcellular; settings: a549, 12 h; how it was run: as §3
# [6] = Drug localization in mitochondria of human A549 cells assessed as GSH mediated cleavage at 10 uM after 12 hrs by Mito-Tracker Green dye based confocal laser scanning microscopic method; format: ADME; settings: a549, 12 h; how it was run: as §3
# H22 [7] = experiment: (§4) Photodynamic antitumor activity against mouse H22 cells implanted in Kunming mouse assessed as reduction in tumour weight at 2 mg/kg, iv administered at […] post-implantation followed by irradiated with 100 mW/cm2 […] and measured up to 15 days; format: functional, organism-based; settings: time 15.0 day
# How it was run: (§5)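 Mice carried subcutaneous H22 tumours of about 50 mm³ and were randomised into 5 groups of 5. They received saline or compound at 2 mg/kg (100 μL) i.v. on days 1, 4 and 7. Light groups were irradiated at 670 nm, 100 mW/cm², 12 h after each dose. Tumour volume and body weight were recorded daily for 15 days. Tumours were then excised and weighed, fixed in 4% paraformaldehyde, paraffin-embedded and H&E stained. Apoptotic and necrotic areas were scored microscopically.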
# [8] = Prodrug activation in human HeLa cells assessed as increase in fluorescence at 10 uM after 8 hrs in presence of GSH by flow cytometric analysis; format: cell-based; how it was run: as §2
# [9] = Prodrug activation in human A549 cells assessed as increase in fluorescence at 10 uM after 8 hrs in presence of GSH by flow cytometric analysis; format: cell-based; settings: a549, 8 h; how it was run: as §2
# H22 [10] = experiment: Photodynamic antitumor activity against mouse H22 cells implanted in Kunming mouse assessed as reduction in tumour size at 2 mg/kg, iv administered at […] post-implantation followed by irradiated with 100 mW/cm2 […] and measured up to 15 days; format: functional, organism-based; settings: time 15.0 day; how it was run: as §5
# [11] = Photoactivity of compound in DMF assessed as singlet oxygen generation at 10 uM irradiated with 20 mW cm^-2 light by DMA based fluorescence assay; format: functional
# [12] = Prodrug activation in HELF cells assessed as increase in fluorescence at 10 uM after 8 hrs in presence of GSH by confocal laser scanning microscopic method; format: cell-based; settings: human, primary lung fibroblast; how it was run: as §2
# [13] = Prodrug activation in HELF cells assessed as increase in fluorescence at 10 uM after 8 hrs in presence of GSH by flow cytometric analysis; format: cell-based; settings: human, primary lung fibroblast; how it was run: as §2
# H22 [14] = experiment: as §4, with “increase in apoptotic cells” for “reduction”, “tumour” for “tumour weight”, “days by H and E staining based microscopic method” for “days”; format: functional, organism-based; settings: time 15.0 day; how it was run: as §5
# [15] = Prodrug activation in human A549 cells assessed as increase in fluorescence at 10 uM after 8 hrs in presence of GSH by confocal laser scanning microscopic method; format: cell-based; settings: a549, 8 h; how it was run: as §2
# [16] = Prodrug activation in mouse H22 cells assessed as increase in fluorescence at 10 uM after 8 hrs in presence of GSH by flow cytometric analysis; format: cell-based; settings: h22, 8 h; how it was run: as §2
# [17] = Prodrug activation in DMF assessed as pseudo-first-order kinetics at 10 uM incubated for 720 mins in presence of 10 mM GSH by fluorescence spectroscopic analysis; settings: 12 h
# HeLa = experiment: Induction of ROS generation in human HeLa cells at 10 uM incubated for 12 hrs irradiated with 20 mW cm^-2 light in presence of vitamin C by DCFH-DA staining based confocal laser scanning microscopic method; format: functional, cell-based; how it was run: as §1
# [18] = Drug uptake in Kunming mouse implanted with H22 cells at 2 mg/kg, iv and measured up to 24 hrs by FMT assay; format: ADME, organism-based; settings: in vivo
# How it was run: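 Mice carried subcutaneous back tumours from H22 cells (10^7 cells/mL, 100 μL), used at about 50 mm³. They received a single tail-vein injection of 2 mg/kg (200 μL), with saline as control, 3 mice per group. Whole-body fluorescence molecular tomography was taken at 0, 2, 6, 12 and 24 h. At 24 h, tumour, heart, liver, spleen, lung and kidney were imaged ex vivo.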
# [19] = Prodrug activation in DMF at 10 uM incubated for 720 mins in presence of 10 mM GSH by fluorescence spectroscopic analysis; settings: 12 h
# [20] = Prodrug activation in DMF at 10 uM incubated for 720 mins in presence of 2 uM GSH by fluorescence spectroscopic analysis; settings: 12 h
Drug metabolism [2],Drug metabolism [4],Drug metabolism [8],Drug metabolism [9],Drug metabolism [12],Drug metabolism [13],Drug metabolism [15],Drug metabolism [16],SMILES,Activity (H22 [1]),Activity (H22 [7]),Activity (H22 [10]),Drug metabolism [11],Activity (H22 [14]),Activity (HeLa),also measured
Metabolite_Detected,Metabolite_Detected,Metabolite_Detected,Metabolite_Detected,Metabolite_Detected,Metabolite_Detected,Metabolite_Detected,Metabolite_Detected,COCCOCCOCCOc1ccc(/C=C/C2=[N+]3C(=C(c4ccc(OCc5cn(CCSSCCn6cc(COc7ccc(C8=C9C(C)=CC(/C=C/c%10ccc(N(C)C)cc%10)=[N+]9[B-](F)(F)n9c(/C=C/c%10ccc(N(C)C)cc%10)cc(C)c98)cc7)nn6)nn5)cc4)c4c(C)c(I)c(/C=C/c5ccc(OCCOCCOCCOC)cc5)n4[B-]3(F)F)C(C)=C2I)cc1,inactive,Active,Active,Metabolite not detected,Active,inactive,Drug uptake [3]: Not Active; Drug uptake [5]: Active; Drug uptake [6]: Active; K [17]: 5.8 10^-3/min
Metabolite_Notdetected,Metabolite_Notdetected,Metabolite_Notdetected,Metabolite_Notdetected,Metabolite_Notdetected,Metabolite_Notdetected,Metabolite_Notdetected,Metabolite_Notdetected,COCCOCCOCCOc1ccc(/C=C/C2=[N+]3C(=C(c4ccc(OCc5cn(CCCCCCn6cc(COc7ccc(C8=C9C(C)=CC(/C=C/c%10ccc(N(C)C)cc%10)=[N+]9[B-](F)(F)n9c(/C=C/c%10ccc(N(C)C)cc%10)cc(C)c98)cc7)nn6)nn5)cc4)c4c(C)c(I)c(/C=C/c5ccc(OCCOCCOCCOC)cc5)n4[B-]3(F)F)C(C)=C2I)cc1,inactive,Active,Active,Metabolite not detected,Active,inactive,Drug uptake [18]: Active; Drug metabolism [19]: Metabolite_Notdetected; Drug metabolism [20]: Metabolite_Notdetected
